Columns and labels:
Assay type in all cases: cell-based
[1] = biological target: T1, RAS guanyl-releasing protein 1 (Homo sapiens, UniProt O95267); assay: Activation of GFP-tagged RasGRP1 (unknown origin) expressed in human LNCAP cells after 30 mins by immunoblot method
T1 sequence (O95267 whole entry): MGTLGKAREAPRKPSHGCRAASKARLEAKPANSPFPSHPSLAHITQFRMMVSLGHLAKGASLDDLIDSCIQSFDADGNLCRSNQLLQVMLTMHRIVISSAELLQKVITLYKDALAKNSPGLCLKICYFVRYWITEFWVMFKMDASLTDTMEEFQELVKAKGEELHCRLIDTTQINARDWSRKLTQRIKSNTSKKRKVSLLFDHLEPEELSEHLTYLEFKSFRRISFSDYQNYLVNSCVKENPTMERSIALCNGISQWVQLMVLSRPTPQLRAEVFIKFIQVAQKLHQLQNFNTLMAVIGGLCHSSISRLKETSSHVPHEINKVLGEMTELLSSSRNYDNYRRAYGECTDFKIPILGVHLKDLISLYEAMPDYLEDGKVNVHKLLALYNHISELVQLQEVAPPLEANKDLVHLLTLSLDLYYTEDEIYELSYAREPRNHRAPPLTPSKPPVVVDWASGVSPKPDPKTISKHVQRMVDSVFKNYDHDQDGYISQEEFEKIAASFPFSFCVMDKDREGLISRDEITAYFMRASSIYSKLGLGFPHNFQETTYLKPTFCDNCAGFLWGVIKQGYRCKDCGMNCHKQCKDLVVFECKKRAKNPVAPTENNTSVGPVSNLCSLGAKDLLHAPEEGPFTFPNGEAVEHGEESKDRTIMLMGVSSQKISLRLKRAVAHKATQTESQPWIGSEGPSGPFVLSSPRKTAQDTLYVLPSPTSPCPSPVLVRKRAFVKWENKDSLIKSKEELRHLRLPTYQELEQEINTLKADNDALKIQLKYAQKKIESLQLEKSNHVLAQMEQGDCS
Procedure, shortened: (§1)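 Cells expressing GFP-RasGRP1/3 (HEK293 or LNCaP, 48 h after plating, transfected; expression checked by fluorescence 24-48 h later) or Ramos with endogenous RasGRP3 treated with half-log increasing concentrations (max 10 µM), 1000 nM PMA or DMSO, 37 °C, 30 min, 5% CO2. RasGTP by Raf1 RBD bead pulldown and anti-Pan-Ras immunoblot; pERK by western blot. Band intensities normalized to 1000 nM PMA; EC50 from n = 3.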

[2] = biological target: Protein kinase C delta type (Homo sapiens, UniProt Q05655); assay: Activation of PKCdelta (unknown origin) expressed in HEK293 cells harboring GFP-tagged RasGRP1 assessed as phosphorylation at ser299 residues after 30 mins by immunoblot method
Chain of Protein kinase C delta type (Q05655 whole entry): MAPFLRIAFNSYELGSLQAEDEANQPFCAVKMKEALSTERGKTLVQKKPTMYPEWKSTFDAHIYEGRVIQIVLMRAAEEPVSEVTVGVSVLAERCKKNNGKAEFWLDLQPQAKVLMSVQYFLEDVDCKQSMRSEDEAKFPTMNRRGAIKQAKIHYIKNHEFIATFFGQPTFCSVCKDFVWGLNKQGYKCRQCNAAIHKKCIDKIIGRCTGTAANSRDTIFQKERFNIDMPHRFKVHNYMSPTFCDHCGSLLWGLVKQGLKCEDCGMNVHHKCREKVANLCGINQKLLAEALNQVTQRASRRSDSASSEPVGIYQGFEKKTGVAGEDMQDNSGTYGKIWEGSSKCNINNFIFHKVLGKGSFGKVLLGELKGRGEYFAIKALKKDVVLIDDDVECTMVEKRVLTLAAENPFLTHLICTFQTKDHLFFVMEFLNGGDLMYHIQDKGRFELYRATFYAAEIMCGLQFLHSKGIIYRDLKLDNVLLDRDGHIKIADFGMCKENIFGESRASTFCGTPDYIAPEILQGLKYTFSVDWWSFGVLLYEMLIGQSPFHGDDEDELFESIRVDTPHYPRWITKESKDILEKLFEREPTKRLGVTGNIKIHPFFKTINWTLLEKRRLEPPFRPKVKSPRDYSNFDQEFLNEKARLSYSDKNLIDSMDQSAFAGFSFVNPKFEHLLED
Procedure, shortened: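 PKCδ activation read as phospho-S299 on western blots of lysates (50 µg protein, 10% SDS-PAGE, milk blocking, anti-PKCδS299 overnight). Cells: GFP-RasGRP1/3-transfected HEK293 or LNCaP, or Ramos, treated 30 min at 37 °C with half-log doses (maximum 10 µM), 1000 nM PMA or DMSO. Scanned intensities normalized to 1000 nM PMA; EC50 mean ± SEM, n = 3; values above 10 µM extrapolated.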

[3] = biological target: T1, RAS guanyl-releasing protein 1; assay: Activation of GFP-tagged RasGRP1 (unknown origin) expressed in HEK293 cells assessed as ERK1/2 phosphorylation after 30 mins by immunoblot method; procedure, shortened: as §1
Homo sapiens = species on record: Homo sapiens; assay: Selectivity ratio of EC50 for PKCdelta in human Ramos cells expressing RasGRP3 to EC50 for RasGRP3 in human Ramos cells

In the case of `Cn1cc(/C=C2\CC(CO)(COC(=O)C(C)(C)C)OC2=O)c2ccccc21` (centres undefined), the EC50 [1] is reported as 0.97 µM, the EC50 [2] is reported as 12.6 µM and the EC50 [3] is reported as 4.88 µM. For the same compound, the Ratio EC50 (Homo sapiens) was 28.6.

— ChEMBL document CHEMBL4130626, “α-Arylidene Diacylglycerol-Lactones (DAG-Lactones) as Selective Ras Guanine-Releasing Protein 3 (RasGRP3) Ligands” (J Med Chem, 2018)
